Source: ChEMBL document CHEMBL4715736, “Identification of anticancer agents based on the thieno[2,3-b]pyridine and 1H-pyrazole molecular scaffolds” (2016)

How the values were obtained:
Format in all cases: functional
Conditions in all cases: read-out: Activity
[1] = system: TK-10; assay: Growth inhibition of human TK-10 cells assessed as cell growth at 10 uM incubated for 48 hrs by sulforhodamine B assay relative to control
Procedure, shortened: (§1)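 Run by the NCI Developmental Therapeutics Program as part of its 60-line human tumour panel. Each compound tested at a single 10 µM dose. Growth expressed as % relative to untreated control cells (100%).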

[2] = system: HOP-62; assay: Growth inhibition of human HOP-62 cells assessed as cell growth at 10 uM incubated for 48 hrs by sulforhodamine B assay relative to control
Procedure, shortened: (§2)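 Submitted to the NCI Developmental Therapeutics Program for the NCI60 human tumour cell line panel. First screen at a single 10 µM concentration. Read-out is growth relative to untreated control cells set at 100%.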

[3] = system: HT-29; assay: Growth inhibition of human HT-29 cells assessed as cell growth at 10 uM incubated for 48 hrs by sulforhodamine B assay relative to control; procedure, shortened: as §2
[4] = system: SK-MEL-28; assay: Growth inhibition of human SK-MEL-28 cells assessed as cell growth at 10 uM incubated for 48 hrs by sulforhodamine B assay relative to control; procedure, shortened: as §1
[5] = system: NCI-H226; assay: Growth inhibition of human NCI-H226 cells assessed as cell growth at 10 uM incubated for 48 hrs by sulforhodamine B assay relative to control; procedure, shortened: as §2
[6] = system: NCI-H23; assay: Growth inhibition of human NCI-H23 cells assessed as cell growth at 10 uM incubated for 48 hrs by sulforhodamine B assay relative to control; procedure, shortened: as §2
[7] = system: NCI-H322M; assay: Growth inhibition of human NCI-H322M cells assessed as cell growth at 10 uM incubated for 48 hrs by sulforhodamine B assay relative to control; procedure, shortened: as §2
[8] = system: CCRF-CEM; assay: Growth inhibition of human CCRF-CEM cells assessed as cell growth at 10 uM incubated for 48 hrs by sulforhodamine B assay relative to control
Procedure, shortened: (§3)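 NCI Developmental Therapeutics Program NCI60 panel. Compounds that were active in the 10 µM one-dose screen went on to dose–response testing. Growth at each concentration is expressed relative to untreated control (100%). GI50 (concentration giving 50% of maximal inhibition of proliferation) and TGI (concentration giving total growth inhibition) were derived from the curves.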

[9] = system: UACC-62; assay: Growth inhibition of human UACC-62 cells assessed as cell growth at 10 uM incubated for 48 hrs by sulforhodamine B assay relative to control; procedure, shortened: as §1
[10] = system: SW-620; assay: Growth inhibition of human SW-620 cells assessed as cell growth at 10 uM incubated for 48 hrs by sulforhodamine B assay relative to control; procedure, shortened: as §1
[11] = system: K562; assay: Growth inhibition of human K562 cells assessed as cell growth at 10 uM incubated for 48 hrs by sulforhodamine B assay relative to control; procedure, shortened: as §2
[12] = system: MDA-MB-231; assay: Growth inhibition of human MDA-MB-231 cells assessed as cell growth at 10 uM incubated for 48 hrs by sulforhodamine B assay relative to control; procedure, shortened: as §2
[13] = system: RPMI-8226; assay: Growth inhibition of human RPMI-8226 cells assessed as cell growth at 10 uM incubated for 48 hrs by sulforhodamine B assay relative to control; procedure, shortened: as §1
[14] = system: SR; assay: Growth inhibition of human SR cells assessed as cell growth at 10 uM incubated for 48 hrs by sulforhodamine B assay relative to control; procedure, shortened: as §1
[15] = system: SK-MEL-2; assay: Growth inhibition of human SK-MEL-2 cells assessed as cell growth at 10 uM incubated for 48 hrs by sulforhodamine B assay relative to control; procedure, shortened: as §1
[16] = system: LOX IMVI; assay: Growth inhibition of human LOX IMVI cells assessed as cell growth at 10 uM incubated for 48 hrs by sulforhodamine B assay relative to control; procedure, shortened: as §2
[17] = system: UACC-257; assay: Growth inhibition of human UACC-257 cells assessed as cell growth at 10 uM incubated for 48 hrs by sulforhodamine B assay relative to control; procedure, shortened: as §1
[18] = system: OVCAR-5; assay: Growth inhibition of human OVCAR-5 cells assessed as cell growth at 10 uM incubated for 48 hrs by sulforhodamine B assay relative to control; procedure, shortened: as §1
[19] = system: SF-268; assay: Growth inhibition of human SF-268 cells assessed as cell growth at 10 uM incubated for 48 hrs by sulforhodamine B assay relative to control; procedure, shortened: as §1
[20] = system: Hs-578T; assay: Growth inhibition of human Hs-578T cells assessed as cell growth at 10 uM incubated for 48 hrs by sulforhodamine B assay relative to control; procedure, shortened: as §2
[21] = system: NCI-H522; assay: Growth inhibition of human NCI-H522 cells assessed as cell growth at 10 uM incubated for 48 hrs by sulforhodamine B assay relative to control; procedure, shortened: as §2
[22] = system: SK-OV-3; assay: Growth inhibition of human SK-OV-3 cells assessed as cell growth at 10 uM incubated for 48 hrs by sulforhodamine B assay relative to control; procedure, shortened: as §1
[23] = system: BT-549; assay: Growth inhibition of human BT-549 cells assessed as cell growth at 10 uM incubated for 48 hrs by sulforhodamine B assay relative to control
Procedure, shortened: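 NCI Developmental Therapeutics Program NCI60 human tumour cell line panel, one-dose primary screen with every compound at 10 µM. Growth is expressed as % of untreated control cells (100%).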

[24] = system: SNB-75; assay: Growth inhibition of human SNB-75 cells assessed as cell growth at 10 uM incubated for 48 hrs by sulforhodamine B assay relative to control; procedure, shortened: as §1
[25] = system: IGROV-1; assay: Growth inhibition of human IGROV-1 cells assessed as cell growth at 10 uM incubated for 48 hrs by sulforhodamine B assay relative to control; procedure, shortened: as §2
[26] = system: CAKI-1; assay: Growth inhibition of human CAKI-1 cells assessed as cell growth at 10 uM incubated for 48 hrs by sulforhodamine B assay relative to control; procedure, shortened: as §3

| SMILES | growth at 10 µM [1] [%] | growth at 10 µM [2] [%] | growth at 10 µM [3] [%] | growth at 10 µM [4] [%] | growth at 10 µM [5] [%] | growth at 10 µM [6] [%] | growth at 10 µM [7] [%] | growth at 10 µM [8] [%] | growth at 10 µM [9] [%] | growth at 10 µM [10] [%] | growth at 10 µM [11] [%] | growth at 10 µM [12] [%] | growth at 10 µM [13] [%] | growth at 10 µM [15] [%] | growth at 10 µM [16] [%] | growth at 10 µM [17] [%] | growth at 10 µM [18] [%] | growth at 10 µM [19] [%] | growth at 10 µM [20] [%] | growth at 10 µM [21] [%] | other results |
| --- | --- | --- | --- | --- | --- | --- | --- | --- | --- | --- | --- | --- | --- | --- | --- | --- | --- | --- | --- | --- | --- |
| CCOc1ccc(-c2cc(N)n(S(=O)(=O)c3ccc(OC)cc3)n2)cc1 | 130 | 122 | 105 | 103 | 97.7 | 115 | 102 | 86.8 | 92.5 | 110 | 105 | 92.4 | 94.1 | 110 | 105 | 86.6 | 107 | 109 | 99.7 | 101 | growth at 10 µM [14]: 116%; growth at 10 µM [22]: 114%; growth at 10 µM [23]: 111%; growth at 10 µM [24]: 89.9%; growth at 10 µM [25]: 96.6% |
| Cc1cccc(NC(=O)c2sc3nc4c(cc3c2N)CN(Cc2ccccc2)CC4)c1 | 114 | 110 | 100 | 103 | 100 | 100 | 103 | 98.9 | 110 | 96.8 | 109 | 113 | 101 | 129 | 95.8 | 89.8 | 104 | 103 | 94.6 | 114 | growth at 10 µM [14]: 95%; growth at 10 µM [22]: 105%; growth at 10 µM [23]: 79%; growth at 10 µM [24]: 101%; growth at 10 µM [25]: 102% |
| CC(=O)c1cccc(NC(=O)c2sc3nc4c(cc3c2N)C(=O)CCC4)c1 | 89.3 | 97.9 | 96.9 | 92.4 | 102 | 98.8 | 111 | 99.7 | 98.4 | 98.4 | 79.8 | 100 | 92.7 | 103 | 106 | 99.3 | 106 | 110 | 106 | 87.1 | growth at 10 µM [14]: 91.1%; growth at 10 µM [22]: 102%; growth at 10 µM [23]: 93.7%; growth at 10 µM [24]: 94.2%; growth at 10 µM [25]: 96.2% |
| COc1ccc(S(=O)(=O)n2ccc(-c3ccc4c(c3)CCC(C)(C)O4)n2)cc1 | 68.2 | 112 | 84.5 | 98.3 | 71.4 | 59.6 | 101 | 58.9 | 50.5 | 90.3 | 55.6 | 87.7 | 49.2 | 84.4 | 79.5 | 57.4 | 109 | 94.7 | 97.8 | 55.6 | growth at 10 µM [26]: 63.3%; growth at 10 µM [22]: 90.4%; growth at 10 µM [23]: 65.5%; growth at 10 µM [24]: 84%; growth at 10 µM [25]: 90.8% |
| CC(C)N1CCc2nc3sc(C(=O)Nc4ccccc4)c(N)c3cc2C1 | 127 | 94.1 | 103 | 108 | 94.8 | 97.9 | 108 | 100 | 103 | 96.4 | 97.8 | 95.2 | 98.2 | 114 | 102 | 95.1 | 90.2 | 113 | 100 | 104 | growth at 10 µM [14]: 86.6%; growth at 10 µM [22]: 113%; growth at 10 µM [23]: 106%; growth at 10 µM [24]: 69.1%; growth at 10 µM [25]: 100% |
| O=S(=O)(c1ccccc1)n1ccc(-c2ccc3c(c2)CCO3)n1 | 76.2 | 98.8 | 92.8 | 86.2 | 64.6 | 78.4 | 91.4 | 76.7 | 73.1 | 93.7 | 56 | 82.9 | 62.5 | 86.5 | 85.2 | 79.9 | 103 | 92.8 | 102 | 61.7 | growth at 10 µM [26]: 75.3%; growth at 10 µM [14]: 73.3%; growth at 10 µM [22]: 104%; growth at 10 µM [23]: 96%; growth at 10 µM [24]: 76.2%; growth at 10 µM [25]: 75.7% |
| Nc1c(C(=O)N(c2ccccc2)c2ccccc2)sc2nc3c(cc12)C(=O)CCC3 | 113 | 99.3 | 84.5 | 116 | 104 | 101 | 102 | 96.1 | 109 | 89.3 | 113 | 85.9 | 94.8 | 117 | 94.3 | 106 | 130 | 99.8 | 92.3 | 103 | growth at 10 µM [14]: 55.6%; growth at 10 µM [22]: 108%; growth at 10 µM [23]: 55.4%; growth at 10 µM [24]: 108%; growth at 10 µM [25]: 103% |
| CC(=O)c1ccc2c(N)c(C(=O)Nc3ccccc3)sc2n1 | 108 | 102 | 97.2 | 108 | 93.4 | 99.2 | 114 | 101 | 115 | 99.4 | 95 | 112 | 89 | 107 | 105 | 102 | 113 | 112 | 106 | 103 | growth at 10 µM [14]: 86.5%; growth at 10 µM [22]: 106%; growth at 10 µM [23]: 108%; growth at 10 µM [24]: 99.5%; growth at 10 µM [25]: 113% |
